Only some compounds are listed: those with a hit (about 1.3% of all), similar ones and a draw of the others.
MT1-MMP act inh – blocks activation of human MT1-MMP. P50281. HT1080 RFP-PRO-GFP cells, GFP/RFP ratio fluorescence, overnight; percent of plate control window, DMSO zero. GFP/RFP ratio change, % at 20 µM. 360,000 compounds, 0.061% hits. AID 651647;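 active = GFP/RFP ratio change of at least 30% with cell ATP level not reduced by more than half and red fluorescence within 50% of control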
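Assay system: HT1080 RFP-PRO-GFP cells | Dosing: 20 µM single dose, 1% DMSO | Incubation: Cells overnight before dosing, compound overnight, 37 °C, 5% CO2 | Evaluation: GFP/RFP fluorescence ratio | Control set: DMSO-only wells and HT1080 RFP-L50D-GFP cell wells as references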
H9c2 TAG inh – triacylglycerol accumulation inhibition. H9c2 cells, Nile Red lipid (TAG) fluorescence; cells loaded with 200 µM oleic acid. inhibition, % at 12.5 µM. 230,000 compounds, 0.66% hits. AID 651582;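 active = pattern-corrected inhibition of lipid staining of at least 50% with the nuclear-stain viability signal not falling by more than 50%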
Efflux pump mplx – inhibitors of Candida antifungal efflux pumps expressed in yeast; S. cerevisiae Candida pump triplex, Nile Red efflux; 330,000 compounds, 0.44% hits; AID 485275; inhibition, % at 10 µM;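 active = plate passing quality check with inhibition over a set limit, or well fluorescence over plate mean plus 4 SD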;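 also: Nile Red retained in pooled yeast measured as flow cytometry median fluorescence; higher means more Nile Red kept so more efflux inhibition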
sPLA2-III inh – Blocks human group III sPLA2 activity; Q9NZ20; QFRET BODIPY PC-A2 liposome hydrolysis, fluorescence; inhibition, % at 12.2 µM; 370,000 compounds, 0.56% hits; AID 743126;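 active = inhibition above mean plus 3 SD of compounds lying within the high and low control bounds, cut at about 19% in these data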
Target sequence (Q9NZ20 whole entry, looked up): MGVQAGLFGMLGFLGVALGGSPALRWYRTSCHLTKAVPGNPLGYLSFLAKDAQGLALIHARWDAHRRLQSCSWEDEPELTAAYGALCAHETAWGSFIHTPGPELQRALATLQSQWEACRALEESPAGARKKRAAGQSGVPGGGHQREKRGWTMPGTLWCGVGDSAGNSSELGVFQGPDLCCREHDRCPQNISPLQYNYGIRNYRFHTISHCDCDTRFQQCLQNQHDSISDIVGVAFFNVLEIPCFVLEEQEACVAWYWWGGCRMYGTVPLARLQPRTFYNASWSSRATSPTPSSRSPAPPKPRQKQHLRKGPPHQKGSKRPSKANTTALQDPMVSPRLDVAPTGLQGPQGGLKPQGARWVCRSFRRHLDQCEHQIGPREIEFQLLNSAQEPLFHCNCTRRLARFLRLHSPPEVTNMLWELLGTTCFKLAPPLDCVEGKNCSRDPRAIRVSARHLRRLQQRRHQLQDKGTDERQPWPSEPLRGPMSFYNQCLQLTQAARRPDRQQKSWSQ
hGIII sPLA2 conf – human GIII-sPLA2 inhibition, confirmation | shares compounds with sPLA2-III inh | recombinant hGIII-sPLA2, BODIPY PC-A2 QFRET fluorescence | inhibition, % at 12.2 µM | 2,000 compounds, 34% hits;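 active = mean inhibition across triplicates above the hit cutoff set in the earlier primary screen, cut at about 19% in these data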
BODIPY interf – optically interferes with 535nm fluorescence in sPLA2 counter-screen; shares compounds with sPLA2-III inh; BODIPY FL product fluorescence interference, QFRET; inhibition, % at 12.2 µM; 2,000 compounds, 8.5% hits; AID 743282;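 active = average inhibition above the solvent-only control mean plus 3 SD, cut at about 6% in these data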
535nm interf DR – 535nm optical interference dose response, HGIII-sPLA2 counter-screen. AID 743455. 240 tested, under 10 active. shares compounds with sPLA2-III inh. IC50, µM. BODIPY FL product fluorescence interference, cell-free;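 active = IC50 at or below 10 µM; inactive = IC50 above 10 µM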
Of the large screens only hits and unclear results are named; the others gave an inactive call (follow-up assays come after a bar, where shown).

CCCn1c(C(C)C)n[nH]c1=S	sPLA2-III inh 26 | hGIII sPLA2 conf inactive | BODIPY interf inactive
CCOc1cc(/C=C/C(=O)N(CC)CC(=O)NCc2cccs2)cc(Cl)c1OC	none
O=[N+]([O-])c1ccccc1C(=Nc1ccccc1)c1c(O)cc(O)cc1O	sPLA2-III inh 26 (no result: Efflux pump mplx) | hGIII sPLA2 conf inactive | BODIPY interf inactive
S=C(NCC1CCCCC1)Nc1cccnc1	sPLA2-III inh 23 (no result: H9c2 TAG inh) | hGIII sPLA2 conf inactive | BODIPY interf inactive
CCOc1ccccc1N(CC(=O)Nc1ccc(S(=O)(=O)N2CCOCC2)cc1)S(=O)(=O)c1ccc(Cl)cc1	sPLA2-III inh 23 (no result: H9c2 TAG inh) | hGIII sPLA2 conf inactive | BODIPY interf inactive
CCN1C(=NCCCOC(C)C)N[C@@H](c2ccccc2)[C@H](C(=O)OC)[C@H]1C	sPLA2-III inh 19 | hGIII sPLA2 conf inactive | BODIPY interf inactive
O=c1[nH]cc(CCCc2ccccc2)c(=O)[nH]1	none (no result: Efflux pump mplx)
S=C1SC2(CCCCCC2)NC2=C1CCCCC2	sPLA2-III inh 19 (no result: Efflux pump mplx) | hGIII sPLA2 conf 25 | BODIPY interf inactive
Cc1nn(-c2ccccc2)c(C)c1/C=N/NC(=O)c1cc(C(C)(C)C)[nH]n1	none
COc1cc(-c2cc3nc(NCCc4ccncc4)ccn3n2)cc(OC)c1OC	none (no result: Efflux pump mplx)
CC(C)C[C@@H]1COc2cc(N3CCCC3)ccc2S(=O)(=O)N1	sPLA2-III inh 21 (no result: MT1-MMP act inh, H9c2 TAG inh, Efflux pump mplx) | hGIII sPLA2 conf inactive | BODIPY interf inactive
Cn1c2ccc(F)cc2c2ncn(CC3CCCO3)c(=O)c21 (configuration not stated)	sPLA2-III inh 21 | hGIII sPLA2 conf inactive | BODIPY interf inactive
CC(C)Oc1ccc(CC2CCC(=O)N(C)C2=O)cc1 (configuration not stated)	sPLA2-III inh 21 (no result: H9c2 TAG inh) | hGIII sPLA2 conf inactive | BODIPY interf inactive
Cc1cccc(NC(=S)NNC(=O)CCn2nc(C)c([N+](=O)[O-])c2C)c1	none (no result: H9c2 TAG inh)
COc1cccc(C(=O)NNc2c3ccccc3nc3ccccc23)c1	none (no result: H9c2 TAG inh)
COc1ccc(-c2nn(C)c3sc(C(=O)NCc4ccco4)cc23)cc1OC	none
COc1cccc2sc(Nc3nnc(-c4ccccc4Cl)o3)nc12	none
Nc1ccn(CC(=O)NCc2ccccn2)c(=O)n1	none
Cn1c(=O)c(=O)n(C)c2cc(N3CCCC3)c(NS(=O)(=O)c3ccc(F)cc3)cc21	none (no result: H9c2 TAG inh)
COCCCN1C(=O)C(CC(=O)NCc2ccco2)CC(C(=O)N2CCOCC2)=C1C (configuration not stated)	sPLA2-III inh 21 (no result: Efflux pump mplx) | hGIII sPLA2 conf inactive | BODIPY interf inactive
N#Cc1c(SCC(N)=O)nsc1SCc1ccc(Cl)cc1	sPLA2-III inh 30 | hGIII sPLA2 conf inactive | BODIPY interf inactive
S=c1[nH]c2ccccc2n2c(=S)[nH]nc12	sPLA2-III inh 21 (no result: H9c2 TAG inh) | hGIII sPLA2 conf 26 | BODIPY interf inactive
C[C@H](CO)N1C[C@H](C)[C@@H](CN(C)C(=O)c2ccc3ccn(C)c3c2)OCc2cn(nn2)CCCC1=O	none (no result: Efflux pump mplx)
COc1ccc2nc(NC(=O)CCN3C(=S)NC(C)(C)CC3C)sc2c1 (configuration not stated)	sPLA2-III inh 26 (no result: H9c2 TAG inh) | hGIII sPLA2 conf 24 | BODIPY interf inactive
O=C(CNC(=S)N(Cc1ccccc1)Cc1cccnc1)NC1CC1	none (no result: H9c2 TAG inh)
Cc1cc(-c2ccc(N=Nc3c(S(=O)(=O)O)cc4cc(S(=O)(=O)O)cc(N)c4c3O)c(C)c2)ccc1N=Nc1c(S(=O)(=O)O)cc2cc(S(=O)(=O)O)cc(N)c2c1O	none (no result: MT1-MMP act inh, H9c2 TAG inh, sPLA2-III inh)
CCOC(=O)C1C(c2ccc(C)o2)NC(=O)NC1(O)C(F)(F)F (configuration not stated)	sPLA2-III inh 20 (no result: H9c2 TAG inh) | hGIII sPLA2 conf inactive | BODIPY interf inactive
Cc1ccc(NC(=S)NNC(=O)c2ccccc2OC(F)F)cc1	sPLA2-III inh 26 (no result: H9c2 TAG inh) | hGIII sPLA2 conf 21 | BODIPY interf inactive
Cc1ccccc1N=C(NO)c1nonc1N	none
O=C(c1ccncc1)N1CCN(S(=O)(=O)c2ccc(F)cc2)CC1	none
CCn1c(-c2cccc(Br)c2)n[nH]c1=S	sPLA2-III inh 23 | hGIII sPLA2 conf 34 | BODIPY interf inactive | 535nm interf DR inactive
CCOc1ccc(NC(=S)c2ccncc2)cc1	sPLA2-III inh 22 (no result: H9c2 TAG inh) | hGIII sPLA2 conf inactive | BODIPY interf inactive
Cc1ccc(Nc2nc(N3CCOCC3)nc(N3CCOCC3)n2)cc1C	none (no result: H9c2 TAG inh)
CCN(CC)C(=O)c1ccc2sc([C@H]3C[C@H](O)[C@@H](CO)O3)nc2c1	sPLA2-III inh 22 (no result: Efflux pump mplx) | hGIII sPLA2 conf inactive | BODIPY interf inactive
COC(=O)C1CC(=O)c2sccc2C1 (configuration not stated)	sPLA2-III inh 20 (no result: H9c2 TAG inh) | hGIII sPLA2 conf inactive | BODIPY interf inactive
C/C(=N\NC(=O)c1nn(C)c(C)c1Br)c1ccc(NC(=O)c2ccccc2F)cc1	sPLA2-III inh 22 (no result: H9c2 TAG inh) | hGIII sPLA2 conf inactive | BODIPY interf inactive
Oc1c(C(Nc2nccs2)c2ccc(C(F)(F)F)cc2)ccc2cccnc12 (configuration not stated)	H9c2 TAG inh 60, sPLA2-III inh 40 (no result: Efflux pump mplx) | hGIII sPLA2 conf 23 | BODIPY interf inactive
COC(=O)c1ccc(C(=O)Nc2ccc3c(c2)C(=O)NC3=O)cc1	sPLA2-III inh 23 (no result: H9c2 TAG inh) | hGIII sPLA2 conf inactive | BODIPY interf 6.8
O=C(CN1CCN(c2cccc(C(F)(F)F)c2)CC1)N(C1CCCC1)C1CCS(=O)(=O)C1 (configuration not stated)	none
CCCCc1ccc(NC(=S)N2CCN(C)CC2)cc1	none (no result: H9c2 TAG inh)
COC(=O)c1ccc(NC(=O)Cn2nc(-c3ccncc3)nc2SCC(=O)Nc2nccs2)cc1	none
Cc1ccc(/C(N)=N/OC(=O)CCc2ccccc2)cc1	sPLA2-III inh 20 (no result: H9c2 TAG inh) | hGIII sPLA2 conf inactive | BODIPY interf inactive
CCCN1CCN(C(=O)C(C)n2nc(C)c3sc4ccccc4c3c2=O)CC1 (configuration not stated)	none (no result: H9c2 TAG inh)
Cc1cccc(Nc2nc(N)nc(-c3oc4ccccc4c3C)n2)c1	none
CC1CN(C(=O)C2CC2)C(C)CN1C(=O)C1CC1 (configuration not stated)	sPLA2-III inh 25 (no result: H9c2 TAG inh) | hGIII sPLA2 conf inactive | BODIPY interf inactive
C#CCNC(=O)CSCc1nc(-c2ccc(OCC)cc2)oc1C	none (no result: MT1-MMP act inh, H9c2 TAG inh, Efflux pump mplx)
CCC1(c2ccccc2)NC(=S)N(c2cccc(C)c2C)N1 (configuration not stated)	sPLA2-III inh 20 (no result: H9c2 TAG inh) | hGIII sPLA2 conf 22 | BODIPY interf inactive
O=c1[nH]c(-c2ccccc2)nc2sc(-c3ccccc3)cc12	none
Cc1ccc(S(=O)(=O)N(C)C)cc1NC(=O)CCc1ccccc1	none
S=c1[nH]c(-c2ccccc2)cn1/N=C/c1cccs1	sPLA2-III inh 24 | hGIII sPLA2 conf 38 | BODIPY interf 12
CCOC(=O)COc1c(Cl)cc(C2NC(=S)NC(c3ccccc3)=C2C(C)=O)cc1OCC (configuration not stated)	none (no result: H9c2 TAG inh)
O=c1ccn([C@@H]2O[C@H](CNCC3=Cc4cc(O)ccc4OC3)[C@@H](O)[C@H]2O)c(=O)[nH]1	sPLA2-III inh 20 (no result: Efflux pump mplx) | hGIII sPLA2 conf inactive | BODIPY interf inactive
